ChEMBL document CHEMBL4007420, “Structural Optimization and Pharmacological Evaluation of Inhibitors Targeting Dual-Specificity Tyrosine Phosphorylation-Regulated Kinases (DYRK) and CDC-like kinases (CLK) in Glioblastoma” (J Med Chem, 2017)
Active and inactive are the calls of the source. The calls are words filed in the database; no cut-off is given here.

How the values were obtained:
[1] = biological target: T1, Dual specificity tyrosine-phosphorylation-regulated kinase 3 (Homo sapiens, UniProt O43781); experiment: Inhibition of full-length recombinant human GST-tagged DYRK3 expressed in Escherichia coli using woodtide as substrate after 30 mins in presence of [gamma-33P]ATP
T1 sequence (O43781 whole entry): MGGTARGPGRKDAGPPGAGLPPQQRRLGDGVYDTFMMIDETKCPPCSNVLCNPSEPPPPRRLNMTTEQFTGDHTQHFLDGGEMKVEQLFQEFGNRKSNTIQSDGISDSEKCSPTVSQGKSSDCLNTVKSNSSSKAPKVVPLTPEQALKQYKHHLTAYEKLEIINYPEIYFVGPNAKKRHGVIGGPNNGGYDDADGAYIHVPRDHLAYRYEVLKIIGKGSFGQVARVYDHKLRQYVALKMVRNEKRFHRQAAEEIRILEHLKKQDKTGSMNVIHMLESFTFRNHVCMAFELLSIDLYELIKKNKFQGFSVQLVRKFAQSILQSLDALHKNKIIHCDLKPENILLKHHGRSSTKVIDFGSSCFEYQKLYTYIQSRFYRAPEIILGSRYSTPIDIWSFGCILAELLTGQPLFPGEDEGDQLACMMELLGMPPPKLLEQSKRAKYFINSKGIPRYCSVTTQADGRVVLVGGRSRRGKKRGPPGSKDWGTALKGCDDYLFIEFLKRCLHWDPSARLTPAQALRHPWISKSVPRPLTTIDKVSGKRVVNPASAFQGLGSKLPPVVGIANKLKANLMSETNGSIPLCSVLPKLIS

[2] = biological target: T2, Dual specificity tyrosine-phosphorylation-regulated kinase 4 (Homo sapiens, UniProt Q9NR20); experiment: Inhibition of full-length recombinant human GST-tagged DYRK4 expressed in baculovirus infected insect cells using DYRKtide as substrate after 5 mins in presence of [gamma-33P]ATP by liquid scintillation counting
T2 sequence (Q9NR20 whole entry): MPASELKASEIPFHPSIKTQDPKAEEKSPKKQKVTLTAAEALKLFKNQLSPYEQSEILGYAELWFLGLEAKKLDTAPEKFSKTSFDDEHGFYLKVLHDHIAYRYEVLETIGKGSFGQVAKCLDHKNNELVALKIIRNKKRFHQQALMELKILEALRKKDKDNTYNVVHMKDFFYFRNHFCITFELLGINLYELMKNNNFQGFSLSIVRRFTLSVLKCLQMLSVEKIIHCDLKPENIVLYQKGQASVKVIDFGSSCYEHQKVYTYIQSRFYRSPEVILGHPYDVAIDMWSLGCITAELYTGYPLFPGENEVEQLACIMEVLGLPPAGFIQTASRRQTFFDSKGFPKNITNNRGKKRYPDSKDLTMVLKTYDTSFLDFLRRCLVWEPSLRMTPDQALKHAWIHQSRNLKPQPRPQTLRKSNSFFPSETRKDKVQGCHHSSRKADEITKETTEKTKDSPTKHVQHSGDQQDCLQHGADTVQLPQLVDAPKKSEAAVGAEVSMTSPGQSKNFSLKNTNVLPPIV

[3] = biological target: T3, Dual specificity tyrosine-phosphorylation-regulated kinase 2 (Homo sapiens, UniProt Q92630); experiment: Inhibition of DYRK2 (unknown origin) using woodtide as substrate after 40 mins in presence of [gamma-33P]ATP by microbeta scintillation counting
T3 sequence (Q92630 whole entry): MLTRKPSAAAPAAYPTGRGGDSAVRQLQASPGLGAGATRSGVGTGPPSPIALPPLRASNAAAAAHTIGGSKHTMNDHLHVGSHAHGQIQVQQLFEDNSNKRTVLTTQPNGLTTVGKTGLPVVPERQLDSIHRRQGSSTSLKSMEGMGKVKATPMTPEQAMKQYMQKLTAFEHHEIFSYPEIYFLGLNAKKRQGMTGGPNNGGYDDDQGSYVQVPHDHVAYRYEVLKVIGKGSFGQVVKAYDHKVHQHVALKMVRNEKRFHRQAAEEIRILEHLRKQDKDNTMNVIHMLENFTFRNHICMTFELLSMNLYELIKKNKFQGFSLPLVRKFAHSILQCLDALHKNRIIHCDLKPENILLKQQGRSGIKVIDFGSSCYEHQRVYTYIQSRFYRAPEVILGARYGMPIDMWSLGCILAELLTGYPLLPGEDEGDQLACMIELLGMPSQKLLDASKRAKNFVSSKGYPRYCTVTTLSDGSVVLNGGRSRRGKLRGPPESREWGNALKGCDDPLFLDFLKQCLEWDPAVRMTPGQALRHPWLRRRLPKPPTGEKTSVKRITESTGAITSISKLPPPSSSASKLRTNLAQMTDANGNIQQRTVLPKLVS

[4] = test system: U-251; experiment: Antimigratory activity in human U251 cells assessed as velocity of migration at 5 uM measured up to 20 hrs by wound scratch assay (reference value: 2159 to 2653 micrometer/hr); type: functional
Outline: (§1)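 Wound-healing migration assay: cell movement across the wound is measured as velocity (µm/h). Compounds were tested at 0, 1.0, 5.0 and 10.0 µM. Values are mean ± SEM of 3 independent experiments.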

[5] = test system: A 172; experiment: Antiinvasive activity in human A172 cells assessed as velocity of invasion at 10 uM measured up to 20 hrs by matrigel assay (reference value: 2659 to 3047 micrometer/hr); type: functional
[6] = test system: A 172; experiment: Antimigratory activity in human A172 cells assessed as velocity of migration at 10 uM measured up to 20 hrs by wound scratch assay (reference value: 2650 to 3123 micrometer/hr); type: functional; outline: as §1
[7] = test system: U-251; experiment: Antiinvasive activity in human U251 cells assessed as velocity of invasion at 1 uM measured up to 20 hrs by matrigel assay (reference value: 1151 to 1710 micrometer/hr); type: functional
[8] = Antimigratory activity in patient-derived RN1 cells assessed as velocity of migration at 1 uM measured up to 20 hrs by wound scratch assay (reference value: 937 to 1174 micrometer/hr); type: functional, Homo sapiens; outline: as §1
[9] = test system: U-251; experiment: Antiinvasive activity in human U251 cells assessed as velocity of invasion at 5 uM measured up to 20 hrs by matrigel assay (reference value: 1151 to 1710 micrometer/hr); type: functional
[10] = test system: U-251; experiment: Antimigratory activity in human U251 cells assessed as velocity of migration at 10 uM measured up to 20 hrs by wound scratch assay (reference value: 2159 to 2653 micrometer/hr); type: functional; outline: as §1
[11] = biological target: Dual specificity protein kinase CLK1 (Homo sapiens, UniProt P49759); experiment: Inhibition of CLK1 (unknown origin) using KKGRSRSRSRSRSR as substrate after 40 mins in presence of [gamma-33P]ATP by microbeta scintillation counting
Outline: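 CLK1 was assayed with RS peptide substrate at 100 µM ATP.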

[12] = test system: A 172; experiment: Antimigratory activity in human A172 cells assessed as velocity of migration at 1 uM measured up to 20 hrs by wound scratch assay (reference value: 2650 to 3123 micrometer/hr); type: functional; outline: as §1
[13] = Cytotoxicity against patient-derived SJH1 cells assessed as reduction in cell viability after 3 days by Alamar blue assay; type: functional, cell-based; conditions: Homo sapiens, SJH1, 72 h
Outline: (§2)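 The patient-derived glioblastoma lines were grown as stem cells under defined conditions to keep the phenotype and genotype of the resected tumours. Viability after treatment was read with Alamar blue.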

[14] = test system: U-251; experiment: Antimigratory activity in human U251 cells assessed as velocity of migration at 1 uM measured up to 20 hrs by wound scratch assay (reference value: 2159 to 2653 micrometer/hr); type: functional; outline: as §1
[15] = test system: A 172; experiment: Antimigratory activity in human A172 cells assessed as velocity of migration at 5 uM measured up to 20 hrs by wound scratch assay (reference value: 2650 to 3123 micrometer/hr); type: functional; outline: as §1
[16] = test system: U-251; experiment: Cytotoxicity against human U251 cells assessed as reduction in cell viability after 3 days by Alamar blue assay; type: functional, cell-based; conditions: U-251, 72 h
[17] = Antimigratory activity in patient-derived RN1 cells assessed as velocity of migration at 5 uM measured up to 20 hrs by wound scratch assay (reference value: 937 to 1174 micrometer/hr); type: functional, Homo sapiens; outline: as §1
[18] = Cytotoxicity against patient-derived JK2 cells assessed as reduction in cell viability after 3 days by Alamar blue assay; type: functional, cell-based; conditions: Homo sapiens, JK2, 72 h; outline: as §2
[19] = test system: A 172; experiment: Cytotoxicity against human A172 cells assessed as reduction in cell viability after 3 days by Alamar blue assay; type: functional, cell-based; conditions: A 172, 72 h
[20] = biological target: Dual specificity tyrosine-phosphorylation-regulated kinase 1B (Homo sapiens, UniProt Q9Y463); experiment: Inhibition of DYRK1B (unknown origin) using woodtide as substrate after 40 mins in presence of [gamma-33P]ATP by microbeta scintillation counting
[21] = Cytotoxicity against patient-derived RN1 cells assessed as reduction in cell viability after 3 days by Alamar blue assay; type: functional, cell-based; conditions: Homo sapiens, RN1, 72 h; outline: as §2
[22] = test system: A 172; experiment: Antiinvasive activity in human A172 cells assessed as velocity of invasion at 5 uM measured up to 20 hrs by matrigel assay (reference value: 2659 to 3047 micrometer/hr); type: functional
[23] = Antimigratory activity in patient-derived RN1 cells assessed as velocity of migration at 10 uM measured up to 20 hrs by wound scratch assay (reference value: 937 to 1174 micrometer/hr); type: functional, Homo sapiens; outline: as §1
[24] = test system: A 172; experiment: Antiinvasive activity in human A172 cells assessed as velocity of invasion at 1 uM measured up to 20 hrs by matrigel assay (reference value: 2659 to 3047 micrometer/hr); type: functional
[25] = test system: U-251; experiment: Antiinvasive activity in human U251 cells assessed as velocity of invasion at 10 uM measured up to 20 hrs by matrigel assay (reference value: 1151 to 1710 micrometer/hr); type: functional
[26] = biological target: Dual specificity tyrosine-phosphorylation-regulated kinase 1A (Homo sapiens, UniProt Q13627); experiment: Inhibition of DYRK1A (unknown origin) using woodtide as substrate after 10 mins in presence of [gamma-33P]ATP by microbeta scintillation counting
[27] = species: Homo sapiens; experiment: Inhibition of tubulin (unknown origin) polymerization
[28] = Cytotoxicity against patient-derived WK1 cells assessed as reduction in cell viability after 5 days by Alamar blue assay; type: functional, cell-based; conditions: Homo sapiens, WK1, 120 h; outline: as §2
[29] = test system: RN1; experiment: (§3) Anticlonogenic activity against patient-derived RN1 cells after 10 to 12 days by toluidine blue staining based assay; type: functional, cell-based; conditions: Homo sapiens
Outline: (§4)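 Cells were exposed to compound for 10 days, then colonies were fixed, stained with Toluidine Blue and counted. […] Values are mean ± SEM of 3 independent experiments, each in duplicate, with one-way ANOVA and Dunnett's test against vehicle.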

[30] = as §3; type: functional, cell-based, Homo sapiens; outline: as §4

Dual specificity tyrosine-phosphorylation-regulated kinase 1B, sequence (Q9Y463 whole entry): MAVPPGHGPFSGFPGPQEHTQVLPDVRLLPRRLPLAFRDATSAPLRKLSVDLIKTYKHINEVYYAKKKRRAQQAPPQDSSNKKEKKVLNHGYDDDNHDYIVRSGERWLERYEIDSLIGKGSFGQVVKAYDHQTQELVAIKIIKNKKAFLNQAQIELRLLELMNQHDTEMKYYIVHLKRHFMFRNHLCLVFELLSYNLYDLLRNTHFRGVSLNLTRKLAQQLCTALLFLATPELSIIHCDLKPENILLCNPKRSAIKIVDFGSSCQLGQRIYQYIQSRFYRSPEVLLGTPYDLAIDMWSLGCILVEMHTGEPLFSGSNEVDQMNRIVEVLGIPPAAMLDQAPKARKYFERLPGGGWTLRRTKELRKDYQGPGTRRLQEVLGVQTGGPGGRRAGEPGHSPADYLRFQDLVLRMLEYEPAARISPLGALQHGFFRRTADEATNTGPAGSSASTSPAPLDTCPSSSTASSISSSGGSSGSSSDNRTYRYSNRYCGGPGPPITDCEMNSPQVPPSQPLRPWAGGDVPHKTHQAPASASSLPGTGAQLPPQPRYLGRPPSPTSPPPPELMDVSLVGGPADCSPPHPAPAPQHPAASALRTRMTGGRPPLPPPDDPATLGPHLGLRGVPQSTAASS
Dual specificity protein kinase CLK1, sequence (P49759 whole entry): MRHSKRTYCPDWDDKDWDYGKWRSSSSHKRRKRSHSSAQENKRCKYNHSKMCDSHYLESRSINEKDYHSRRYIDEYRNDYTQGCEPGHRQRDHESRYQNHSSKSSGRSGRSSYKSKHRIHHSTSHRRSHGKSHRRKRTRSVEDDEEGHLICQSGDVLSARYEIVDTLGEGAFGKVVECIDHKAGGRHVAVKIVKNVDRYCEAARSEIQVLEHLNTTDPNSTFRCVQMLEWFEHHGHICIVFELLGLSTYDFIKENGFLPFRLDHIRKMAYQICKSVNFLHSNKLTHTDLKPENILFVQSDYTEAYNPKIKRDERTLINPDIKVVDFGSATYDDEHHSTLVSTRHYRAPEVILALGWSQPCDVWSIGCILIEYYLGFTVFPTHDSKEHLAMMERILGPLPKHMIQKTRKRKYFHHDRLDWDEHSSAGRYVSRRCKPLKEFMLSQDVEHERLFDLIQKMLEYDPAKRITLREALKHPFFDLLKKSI

| SMILES | IC50 [3] [nM] | Activity [4] [um/hr] | Activity [5] [um/hr] | Activity [6] [um/hr] | Activity [7] [um/hr] | Activity [8] [um/hr] | Activity [9] [um/hr] | Activity [10] [um/hr] | IC50 [11] [nM] | Activity [12] [um/hr] | EC50 [13] [nM] | Activity [14] [um/hr] | Activity [15] [um/hr] | EC50 [16] [nM] | Activity [17] [um/hr] | EC50 [18] [nM] | EC50 [19] [nM] | IC50 [20] [nM] | EC50 [21] [nM] | Activity [22] [um/hr] | other results |
| --- | --- | --- | --- | --- | --- | --- | --- | --- | --- | --- | --- | --- | --- | --- | --- | --- | --- | --- | --- | --- | --- |
| COc1ccc2c(c1)[nH]c1c(C)nccc12 [HARMINE] |  |  |  |  |  |  |  |  |  |  |  |  |  |  |  |  |  |  |  |  | IC50 [1]: 410 nM; IC50 [2]: 80000 nM |
| Nc1ccc(-c2c[nH]c3ncc(-c4ccc(O)cc4)cc23)cc1 | > 1000 | 2370 | 2707 | 2827 | 1451 | 1070 | 1481 | 2702 | > 1000 | 3123 | > 50000 | 2331 | 3065 | > 50000 | 929 | > 50000 | > 50000 | > 1000 | > 50000 | 2232 | Activity [23]: 791 um/hr; Activity [24]: 2411 um/hr; Activity [25]: 1380 um/hr; IC50 [26]: > 1000 nM; inhibition [27]: inactive; EC50 [28]: > 50000 nM |
| CC(=O)Nc1ccc(-c2cnc3[nH]cc(-c4ccc(O)cc4)c3c2)cc1 | 536 | 173 | 1718 | 651 | 736 | 332 | 34 | 111 | 35 | 2891 | 5100 | 1125 | 2296 | 1600 to 4600 | 210 | 8600 | 1600 to 4600 | 38 | 2100 | 2027 | Activity [29]: Dose-dependent effect; EC50 [30]: 2100 nM; Activity [23]: 196 um/hr; Activity [24]: 2731 um/hr; Activity [25]: -118 um/hr; IC50 [26]: 6.6 nM; inhibition [27]: inactive; EC50 [28]: 900 nM |
